# Screening data from PubChem BioAssay.
# In the library only some 3.7% were active in any assay of this set; here they are far more common.
# hERG rescue: compounds protecting human hERG from proarrhythmic drug block; CHO-hERG, FluxOR thallium flux, dofetilide IC70 present; Q12809; actives 0.51% (n = 310,000); activation (rescue from dofetilide block), less the hit threshold, % at 10 µM; AID 1511;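 active means activation above the mean of controls blocked by dofetilide plus 5 SD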;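 further: thallium influx through hERG after potassium depolarization seen as dye fluorescence rise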
# KCNQ1 act: potentiators or activators of human KCNQ1 potassium channel; P51787; CHO-K1 KCNQ1, thallium flux FluxOR fluorescence; hits give high values; B-score at 10 µM; actives 0.35% (n = 310,000); AID 2648;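 active means fluorescence ratio B-score, a plate-corrected score, at least three library SD, with initial intensity B-score within 5 SD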
#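 Assay system: stable KCNQ1 CHO-K1 line; medium: assay buffer, equal DMSO in all wells; timing: 90 min dye loading and 20 min compound exposure, both at room temperature; technique: kinetic FluxOR thallium fluorescence, 10-s 1-Hz baseline, 110-s post-stimulus read; read-out basis: B score of baseline-normalized fluorescence ratio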
# KCNQ1 block: human KCNQ1 channel inhibition. P51787. CHO-K1 KCNQ1, FluxOR thallium flux fluorescence; hits give high values. B-score at 10 µM. actives 1.3% (n = 310,000);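 active means compounds whose thallium flux B-score, printed positive for inhibition, exceeds three library SD while starting fluorescence stays within three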;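 further: channel opened by potassium depolarization with thallium stimulus after 20 min compound exposure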
# KCNK9 inh: blocks the human KCNK9 two-pore domain potassium channel; HEK293 KCNK9, FluxOR thallium flux fluorescence; hits give low values; Q9NPC2; AID 488922; B-score at 10 µM; actives 1.2% (n = 310,000);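 active means ratio B-score over 3 SD below the library mean, with starting fluorescence within 5 SD of its mean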;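 further: negative B-score means less thallium flux so channel inhibition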
# Target sequence (Q9NPC2 whole entry, looked up, the tested form may be a part): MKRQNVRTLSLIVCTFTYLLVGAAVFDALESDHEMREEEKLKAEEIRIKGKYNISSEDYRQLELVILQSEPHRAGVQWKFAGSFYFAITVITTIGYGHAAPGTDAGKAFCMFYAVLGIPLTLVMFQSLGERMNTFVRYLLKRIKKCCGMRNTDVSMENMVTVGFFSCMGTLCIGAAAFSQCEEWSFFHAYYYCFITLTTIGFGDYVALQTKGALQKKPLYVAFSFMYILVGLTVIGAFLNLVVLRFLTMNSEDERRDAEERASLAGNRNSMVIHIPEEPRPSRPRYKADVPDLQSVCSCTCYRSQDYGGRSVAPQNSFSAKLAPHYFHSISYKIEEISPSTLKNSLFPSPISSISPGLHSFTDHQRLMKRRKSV
# Kir21 block: inhibitors of mouse Kir2.1 inward-rectifier potassium channel. P35561. HEK293-Kir2.1, FluxOR thallium flux fluorescence; hits give low values. B-score at 10 µM. actives 0.85% (n = 310,000);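 active means fluorescence ratio B-score at or below minus 3 SD of library scores, with starting-brightness B-score within 2 SD, cut at about -4.2 in these data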;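 further: channel flux triggered by added potassium and thallium sulfate stimulus; B-score of peak minus minimum fluorescence over baseline after thallium stimulus; more negative B-score means stronger Kir2.1 block with less thallium influx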
# KCNK3 block: human KCNK3 channel inhibition, primary screen; O14649; CHO-KCNK3 thallium flux, FluxOR fluorescence; hits give low values; B-score at 10 µM; actives 0.84% (n = 340,000);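 active means B-score under library mean minus 4 SD, starting fluorescence ratio at most library mean plus 5 SD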;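 further: more negative B-score means stronger inhibition of thallium flux through KCNK3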
# KCNK3 confirm: human KCNK3 channel inhibition, confirmation assay; shares compounds with KCNK3 block; CHO-KCNK3 thallium flux, FluxOR fluorescence; 0% buffer, 100% carvedilol maximal block; ratio percent of control, % at 10 µM; actives 99% (n = 2,400); AID 651638;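 active means ratio percent of control, averaged over triplicates, above buffer control mean plus 5 SD, cut at about 64% in these data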;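 further: ratio is the fluorescence rise from min to max over baseline after thallium stimulus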
# KCNK3 noninduced: activity in cells without induced KCNK3 expression; shares compounds with KCNK3 block; non-induced KCNK3 parental cells, FluxOR thallium flux; hits give low values; thallium flux ratio (lower = more inhibition) at 10 µM; actives 40% (n = 2,400);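 active means thallium flux ratio, averaged over three wells, more than 5 SD below the buffer control mean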;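 further: host cells are CHO cells without KCNK3 induction; ratio is peak minus trough fluorescence over baseline then normalized to buffer controls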
# * = called active by the depositor; i = inactive; . = no result shown.
SMILES,hERG rescue,KCNQ1 act,KCNQ1 block,KCNK9 inh,Kir21 block,KCNK3 block,KCNK3 confirm,KCNK3 noninduced
CCOC(=O)c1c(O)c2cccc3c2n(c1=O)CC3,2,i,i,i,-0.22,-9.1*,100*,i
C=CCOc1c(Br)cc(/C=N/NC(N)=O)cc1OC,-6,i,i,i,0.88,i,.,.
Cc1ccc(N(Cc2ccccc2)C(=O)c2cccc(S(=O)(=O)N3CC(C)OC(C)C3)c2)cc1 (stereo not drawn),-16,i,i,i,-0.12,i,.,.
COc1ccc(C(CNC(=O)CCNC(=O)c2ccc(Br)cc2)N2CCOCC2)cc1 (stereo not drawn),-9,i,i,i,-0.62,i,.,.
O=S1c2ccccc2Sc2ccccc21,.,.,.,.,.,i,.,.
N#CCC(=O)N/N=C/c1c(-c2ccccc2)n(-c2ccccc2)c2ccccc12,-7,i,i,i,-0.12,-9.6*,97*,i
CCCn1c(=O)c(C(=O)Nc2ccccc2C(=O)OC)c(O)c2ccccc21,-3,i,i,i,0.49,-9.6*,98*,i
CC(C)OCCCNC(=O)c1ccc2c(c1)S(=O)(=O)c1ccccc1C2=O,-13,i,i,i,0.99,i,.,.
Cc1c2ccccc2cc(Cc2ccccc2)[n+]1C,-6,i,i,i,0.74,i,.,.
COC(=O)C1=C(C)N(Cc2ccccc2)C(=NCCc2cccnc2)N[C@H]1c1ccc(Br)cc1,.,.,.,.,.,i,.,.
Cc1ccc(NC(=O)c2ccc(Cl)c(S(=O)(=O)N3CCCCCC3)c2)nc1,-9,i,i,i,-0.55,-9.7*,115*,i
Cc1ccc(S(=O)(=O)N(C)C)cc1NC(=O)CN1CCN(Cc2ccccc2)CC1,-8,i,i,i,-3.6,i,.,.
COc1ccc(OC)c(NC(=O)c2ccc(OC3CSC3)cc2)c1,-5,i,i,i,-1.6,-9.1*,102*,i
Cc1ccc(C(=O)Nc2cccnc2N2CCN(C)CC2)cc1,2,i,i,i,0.53,i,.,.
CCCc1cc(C(=O)Nc2cc(OC)ccc2OC)cs1,-4,i,i,i,1.9,-10*,130*,0.15*
CCc1ccc(CNC(=O)CCn2ccc3cc(S(=O)(=O)N4CCCC4)ccc32)cc1,-6,i,i,i,-1.3,-10*,117*,0.15*
COc1ccc(CNn2c(-c3cccs3)nc3ccccc3c2=O)cc1OC,-17,i,i,i,0.61,-9.3*,91*,i
O=C(c1cccs1)c1cn(CC(=O)N2CCc3ccccc3C2)c2ccccc12,-10,i,i,i,-0.5,-11*,80*,i
Cc1cc2c(Nc3ccc(C(=O)O)cc3)ncnc2s1,-4,i,i,i,-1.7,-10*,62*,i
O=C(c1ccccc1F)N1CCOCC1,-6,i,i,i,-0.87,i,.,.
COc1ccccc1C(=O)Nc1ccccc1SC(=O)c1ccccc1OC,-20,i,i,-13*,0.11,-9.4*,113*,i
CN(C(=O)COC(=O)COc1ccc(Cl)cc1Cl)c1c(N)n(Cc2ccccc2)c(=O)[nH]c1=O,-20,i,i,i,0.06,i,.,.
O=C(Nc1cccc(S(=O)(=O)N2CCCCC2)c1)c1ccco1,.,.,.,.,.,i,.,.
CC1Cc2cc(S(=O)(=O)N3CCCC(C(=O)N4CCCCC4)C3)ccc2N1C(=O)C1CC1 (stereo not drawn),-8,i,i,i,-0.61,i,.,.
CCOc1ccc2[nH]c(=O)c(CN(Cc3cccs3)C(CC)c3nnnn3C(C)(C)CC)cc2c1 (stereo not drawn),-10,i,i,i,-0.23,i,.,.
SMILES,hERG rescue,KCNQ1 act,KCNQ1 block,KCNK9 inh,Kir21 block,KCNK3 block,KCNK3 confirm,KCNK3 noninduced
Cc1ccccc1OCc1nc(-c2ccc(Br)o2)no1,-2,i,i,i,-1.2,-12*,98*,i
COc1ccccc1N1CCN(C(=O)CN(C2CCCCC2)S(C)(=O)=O)CC1,-11,i,i,i,0.23,i,.,.
COc1cccc(C(=O)COc2cccc(NC(=O)c3ccco3)c2)c1,-8,i,i,-7.3*,-0.52,-10*,120*,0.14*
CSc1ccc(C(=O)C2CCCN(C(=O)c3nn(C)c(=O)c4ccccc34)C2)cc1 (stereo not drawn),-12,i,i,i,-1.4,i,.,.
CCCC(=O)Nc1ccc(-c2csc(N/N=C\c3ccncc3)n2)cc1,-8,i,i,i,0.78,-8.8*,107*,0.15*
Cc1ccc(-c2cn(-c3ccccc3)c(SCC(N)=O)n2)cc1C,-7,i,i,i,0.8,i,.,.
COc1ccc(Br)cc1CNC(=O)CN1C(=O)C(c2ccccc2)Oc2cccnc21 (stereo not drawn),-10,i,i,i,-0.55,-10*,95*,i
CC(C)CC1NC(=O)N(CC(=O)Nc2cccc(Br)c2)C1=O (stereo not drawn),.,.,.,.,.,i,.,.
CCCn1c(CNc2ccc(Br)cc2)nc2ccccc21,-15,i,i,i,0.09,-12*,124*,0.14*
CC(=O)c1ccc(NC(=S)Nc2cccc3ccccc23)cc1,-5,i,i,i,0.4,i,.,.
CC(C)CNC(=O)c1cc2nc3c(c(C(F)(F)F)n2n1)CCc1ccccc1-3,1,i,i,i,1.1,-17*,56*,i
Cc1ccccc1-n1nnnc1SCc1csc(-c2ccccc2)n1,-13,i,i,i,-0.87,-11*,105*,i
CC(=O)Nc1cccc(NC(=O)CSc2ncc(-c3ccc(Cl)cc3)n2Cc2ccco2)c1,-27,i,7*,i,-0.48,-11*,119*,0.14*
CCOc1cc(C(=S)N2CCOCC2)ccc1OC,-2,i,i,i,-0.89,i,.,.
CCOC(=O)CN1C(=O)/C(=C/c2c(F)cccc2Cl)Oc2ccccc21,-7,i,6*,-7.8*,-0.64,-8.8*,123*,i
N#Cc1ccc(/C=C\c2nccc3c2[nH]c2ccccc23)cc1,-14,i,i,i,-0.39,-10*,116*,0.16*
Cc1cc(C(=O)Nc2ccc(N3CCCC3)c(Cl)c2)ccc1[N+](=O)[O-],-2,i,i,i,-2.1,i,.,.
